29 compounds from ChEMBL document CHEMBL1681647, “Targeting bacterial biofilms: design of a terpenoid-like library as non-toxic anti-biofilm compounds” (Bioorg Med Chem Lett, 2011) can be followed below.

SMILES strings stand for the structures. Active and inactive are the calls of the source. No cut-off for these calls is given here. Bounds are passed on as bounds.

Assay [1] concerns Pseudoalteromonas sp. D41. Briefly: Antibiofilm activity in Pseudoalteromonas sp. D41 assessed as bacterial adhesion at 500 uM after 15 mins using DAPI staining by micro-plate fluorescence reader. Format: functional. Particulars: in the assay text read “15 h” for “15 mins”. The procedure, abridged: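 Single-concentration screen at 500 in triplicate. D41 was grown in VNSS at 20 °C to stationary phase, then resuspended in artificial sea water at OD600 0.2–0.4. Incubation was 15 h at 20 °C with an ASW adhesion control. Wells were NaCl-washed and fixed in 2% formaldehyde for 90 min at 4 °C, then DAPI-stained. Fluorescence of the ethanol-solubilized dye was read at 380 nm excitation and 495 nm emission.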

The subject of assay [2] is Pseudoalteromonas sp. D41. As to the kind of experiment: Antibiofilm activity in Pseudoalteromonas sp. D41 assessed as bacterial adhesion after 15 h using DAPI staining by micro-plate fluorescence reader. Conditions: Pseudoalteromonas sp. D41, 15 h.
Assay [3] concerns Pseudoalteromonas sp. D41. As to the kind of experiment: Antibacterial activity against Pseudoalteromonas sp. D41 assessed as inhibition of bacterial growth up to 100 uM. Format: functional. The procedure, abridged:
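Growth assay with D41 grown in VNSS at 20 °C, shaken at 120 rpm and sampled in exponential phase, then subcultured at OD600 0.1. Compound was added at concentrations from 1 to 100 in triplicate, with a growth control and a solvent (DMSO or methanol) control. Plates were shaken at 120 rpm at 20 °C and OD600 was read hourly.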

Assay [4] concerns Pseudoalteromonas sp. D41. Briefly: Antibiofilm activity in Pseudoalteromonas sp. D41 assessed as bacterial adhesion at 500 uM after 15 h using DAPI staining by micro-plate fluorescence reader.

Turning to `CC(C)=CCC/C(C)=C/CC/C(C)=C/Cn1cc(-c2cccc(O)c2)nn1`, the Activity in assay [1] is reported as 34%. For orientation: EC50 means the concentration needed to bring the measured effect to its halfway point. On to `COc1ccc(-n2cc(COC/C=C(\C)CCC=C(C)C)nn2)cc1`, for which the EC50 in assay [2] is 276 µM. In addition, the Activity in assay [1] was determined as 20%. The matching figures for `CC(C)=C[C@@H](O)C/C(C)=C/CC/C(C)=C/CC/C(C)=C/CO` [ELEGANEDIOL]: 224 µM and 14%. Take `COc1cc(OC)cc(-n2cc(COC/C=C(\C)CCC=C(C)C)nn2)c1`: the Activity in assay [1] was 76%. `COc1ccccc1-n1cc(COC/C=C(\C)CC/C=C(\C)CCC=C(C)C)nn1`: in assay [1], the Activity is on record as 35%.

`COc1cc(-n2cc(COC/C=C(\C)CC/C=C(\C)CCC=C(C)C)nn2)cc(OC)c1OC`: the Activity in assay [1] came out at 50%. Still for that read-out and setting: next, `CC(C)=CCC/C(C)=C/CC/C(C)=C/COCc1cn(-c2cccc(O)c2)nn1`: more than 90%.

Take `COc1cc(OC)cc(-c2cn(C/C=C(\C)CCC=C(C)C)nn2)c1`: in assay [1], the Activity is 90%. Consider `CC(C)=CCC/C(C)=C/COCc1cn(-c2ccc(O)cc2)nn1`, for which the Activity in assay [1] is given as more than 90%. Regarding `COc1cc(-n2cc(COC/C=C(\C)CCC=C(C)C)nn2)cc(OC)c1OC`, the Activity in assay [1] stood at 36%. Turning to `COc1ccccc1-c1cn(C/C=C(\C)CCC=C(C)C)nn1`, the Activity in assay [1] is 90%. `COc1cccc(-n2cc(COC/C=C(\C)CC/C=C(\C)CCC=C(C)C)nn2)c1`: the 50% effective concentration (EC50) in assay [2] worked out at 198 µM. In addition, the Activity in assay [1] was determined as 25%.

For `CC(C)=CCC/C(C)=C/Cn1cc(-c2cccc(O)c2)nn1`, the Activity in assay [1] stood at 30%. For the compound `CC(C)=CCC/C(C)=C/COCc1cn(-c2ccc(C(=O)O)cc2)nn1`, the Activity in assay [1] turned out to be 39%. With `COc1cc(OC)cc(-n2cc(COC/C=C(\C)CC/C=C(\C)CCC=C(C)C)nn2)c1`, in assay [1], the Activity is 76%. Still for that read-out and setting: next, `CC(C)=CCC/C(C)=C/CC/C(C)=C/COCc1cn(-c2cccc(C(=O)O)c2)nn1`: more than 90%. In the case of `COc1ccc(-c2cn(C/C=C(\C)CCC=C(C)C)nn2)cc1`, in assay [1], the Activity came out at 3%. For the compound `CC(C)=CCC/C(C)=C/CC/C(C)=C/COCc1cn(-c2ccc(O)cc2)nn1`, the Activity in assay [1] is recorded as 73%. On to `COc1ccc(-c2cn(C/C=C(\C)CC/C=C(\C)CCC=C(C)C)nn2)cc1`, for which, in assay [1], the Activity amounted to 46%. For the compound `CC(C)=CCC/C(C)=C/COCc1cn(-c2cccc(C(=O)O)c2)nn1`, the half-maximal effective concentration (EC50) in assay [2] came out at 74 µM. Further, in assay [3], the inhibition result is “inactive”. For the same compound, the Activity in assay [1] was found to be 32%. Take `COc1ccc(-n2cc(COC/C=C(\C)CC/C=C(\C)CCC=C(C)C)nn2)cc1`: in assay [2], the 50% effective concentration (EC50) came to 117 µM. Further, the Activity in assay [1] turned out to be 24%. As to `CC(C)=CCC/C(C)=C/CC/C(C)=C/COCc1cn(-c2ccc(C(=O)O)cc2)nn1`, the Activity in assay [1] was more than 90%.

In the case of `COc1cccc(-c2cn(C/C=C(\C)CCC=C(C)C)nn2)c1`, the Activity in assay [1] was 90%. Consider `CC(C)=CC(=O)C/C(C)=C/CC/C(C)=C/CC/C(C)=C/CO` [ELEGANOLONE], for which the EC50 in assay [2] was determined as 174 µM. Further, the Activity in assay [1] amounted to 17%.

For `COc1cc(OC)cc(-c2cn(C/C=C(\C)CC/C=C(\C)CCC=C(C)C)nn2)c1`, in assay [2], the EC50 was 71 µM. In addition, the Activity in assay [1] was 0%. In the case of `COc1cccc(-n2cc(COC/C=C(\C)CCC=C(C)C)nn2)c1`, in assay [2], the concentration giving a half-maximal response (EC50) turned out to be 103 µM. For the same compound, in assay [3], the inhibition entry was “inactive”. For the same compound, the Activity in assay [1] was 19%.

As for `CC(C)=CCC/C(C)=C/COCc1cn(-c2cccc(O)c2)nn1`, the Activity in assay [1] is given as 55%. `COc1cccc(-c2cn(C/C=C(\C)CC/C=C(\C)CCC=C(C)C)nn2)c1`: the Activity in assay [4] amounted to 15%.

In the case of `COc1ccccc1-n1cc(COC/C=C(\C)CCC=C(C)C)nn1`, the concentration for a half-maximal effect (EC50) in assay [2] is 166 µM. Moreover, the Activity in assay [1] stood at 29%.
